According to ChEMBL document CHEMBL1127531, “Selective type IV phosphodiesterase inhibitors as antiasthmatic agents. The syntheses and biological activities of 3-(cyclopentyloxy)-4-methoxybenzamides and analogues” (J Med Chem, 1994):

Tests used:
Phosphodiesterase 4A = target: T1, Phosphodiesterase 4A (Sus scrofa, UniProt O77823); experiment: Inhibitory potency against pig aortic PDE IV
T1 sequence (O77823 whole entry): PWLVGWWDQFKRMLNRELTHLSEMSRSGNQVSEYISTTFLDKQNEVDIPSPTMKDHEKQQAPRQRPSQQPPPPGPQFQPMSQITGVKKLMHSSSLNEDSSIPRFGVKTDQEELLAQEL
Procedure, shortened: (§1)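 Pig aortic PDE isozymes were separated by DEAE-trisacryl anion-exchange chromatography. PDE III was assayed in the presence of rolipram (10 µM) and PDE IV in the presence of siguazodan (10 µM) to exclude cross-contamination.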

[1] = Inhibitory potency against pig aortic PDE III.; set-up: species or system Sus scrofa; procedure, shortened: as §1
[2] = target: Phosphodiesterase 1 (Sus scrofa); experiment: Inhibitory potency against pig aortic PDE I.
Cavia porcellus [3] = experiment: In vivo bronchodilator effect on histamine-induced bronchospasm in anaesthetized guinea pigs at 10 ug intravenous dose; type: functional
Cavia porcellus [4] = experiment: In vivo bronchodilator effect on histamine-induced bronchospasm in anaesthetized guinea pigs at 50 ug intravenous dose; type: functional
Cavia porcellus [5] = organism: Cavia porcellus; experiment: Inhibition of superoxide O2-generation from guinea pig peritoneal eosinophils; type: functional
Procedure, shortened: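 Guinea pig peritoneal eosinophils (10^6/well) were incubated for 45 min at 37 °C in HBSS with p-iodonitrotetrazolium violet (0.5 mg/mL). Superoxide was measured as SOD-inhibitable dye reduction: cells were pelleted and dissolved overnight at room temperature in DMSO/0.6 M HCl, and absorbance was read at 492 nm.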

Cavia porcellus [6] = experiment: In vivo bronchodilator effect on histamine-induced bronchospasm in anaesthetized guinea pigs at 20 ug intravenous dose; type: functional
Phosphodiesterase 4 [7] = target: T2, Phosphodiesterase 4 (Homo sapiens, UniProt P27815+Q08499+Q07343+Q08493); experiment: Inhibition of solubilized eosinophil PDE IV; type: protein assay, Cavia porcellus
Cavia porcellus [8] = experiment: In vivo bronchodilator effect on histamine-induced bronchospasm in anaesthetized guinea pigs at 100 ug intravenous dose; type: functional
Phosphodiesterase 4 [9] = target: T2, Phosphodiesterase 4; experiment: Inhibition of guinea pig PDE IV; type: protein assay, Cavia porcellus; details: target entry is the homologue from another species

IC50 (Phosphodiesterase 4A) [µM] | IC50 [1] [µM] | Compound | further results
> 1000 | > 1000 | COc1ccc(C(=O)Nc2ccc(F)cc2)cc1OC1CCCC1 | IC50 [2]: > 1000 µM
0.3 |  | CCCCOc1cc(C(=O)Nc2c(F)cccc2F)ccc1OC | 
1.2 | > 200 | COc1ccc(C(=O)Nc2ccccc2SC)cc1OC1CCCC1 | IC50 [2]: > 200 µM
0.4 |  | COc1ccc(C(=O)Nc2c(Cl)ncnc2Cl)cc1OC1CCCC1 | 
1 | > 200 | COc1ccc(C(=O)Nc2cccc(C)c2)cc1OC1CCCC1 | 
0.24 | > 1000 | COc1ccc(C(=O)Nc2c(F)cccc2Cl)cc1OC1CCCC1 | IC50 [2]: > 1000 µM
10.7 | > 1000 | COc1ccc(C(=O)Nc2ccccc2F)cc1OC1CCCC1 | IC50 [2]: > 1000 µM
3.5 |  | COc1ccc(C(=O)Nc2ncccn2)cc1OC1CCCC1 | 
0.65 |  | COc1ccc(C(=O)Nc2ccccc2Cl)cc1OC | 
0.55 |  | COc1ccc(C(=O)Nc2cccnc2)cc1OC1CCCC1 | 
2.5 | 9.5 | COc1ccc(C(=O)Nc2ccccc2C#N)cc1OC1CCCC1 | 
1.6 |  | CCCOc1cc(C(=O)Nc2c(F)cccc2F)ccc1OC | 
0.13 | > 1000 | COc1ccc(C(=O)Nc2ccccc2Br)cc1OC1CCCC1 | IC50 [2]: > 1000 µM
 |  | COc1ccc(C(=O)Nc2c(Cl)cncc2Cl)cc1OC1CCCC1 | Reduction (Cavia porcellus [3]): 36%; Reduction (Cavia porcellus [4]): 78%; IC50 (Cavia porcellus [5]): 0.024 µM; Reduction (Cavia porcellus [6]): 56%
0.36 |  | COc1ccc(C(=O)Nc2ncccc2Cl)cc1OC1CCCC1 | 
1.3 | > 200 | COc1ccc(C(=O)Nc2ccccc2O)cc1OC1CCCC1 | IC50 [2]: > 200 µM
3.1 | > 1000 | COc1ccc(C(=O)Nc2ccccc2C(F)(F)F)cc1OC1CCCC1 | IC50 [2]: > 1000 µM
0.5 | > 200 | COc1ccc(C(=O)Nc2cc(Cl)ccc2Cl)cc1OC1CCCC1 | 

IC50 (Phosphodiesterase 4A) [µM] | IC50 [1] [µM] | Compound | further results
> 200 | > 200 | COc1ccc(C(=O)Nc2cccc(Cl)c2Cl)cc1OC1CCCC1 | IC50 [2]: > 200 µM
15 |  | O=C(Nc1c(F)cccc1F)c1cccc(OC2CCCC2)c1 | 
> 1000 |  | COc1ccc(C(=O)Oc2c(Cl)cccc2Cl)cc1OC1CCCC1 | 
> 1000 | > 1000 | COc1ccc(C(=O)Nc2ccc(Cl)cc2)cc1OC1CCCC1 | IC50 [2]: > 1000 µM
> 200 | > 200 | COc1ccc(C(=O)Nc2ccc(C)cc2)cc1OC1CCCC1 | IC50 [2]: > 200 µM
0.9 |  | COc1ccc(C(=O)Nc2c(F)cccc2F)cc1OC | 
> 1000 |  | COc1ccc(C(=O)Nc2ccccc2Cl)cc1OC(=O)C(C)(C)C | 
0.007 |  | COc1ccc(C(=O)Nc2c(Br)cncc2Br)cc1OC1CCCC1 | 
0.45 |  | COc1ccc(C(=O)Nc2c(C)noc2C)cc1OC1CCCC1 | 
0.01 |  | COc1ccc(C(=O)Nc2c(Cl)cccc2Cl)cc1OC1CC2CCC1C2 (stereo unspecified) | 
0.001 |  | COc1ccc(C(=O)Nc2c(Cl)cncc2Cl)cc1OC1CC2CCC1C2 (racemic) | Duration (Cavia porcellus [4]): 29 min; Reduction (Cavia porcellus [4]): 35%; IC50 (Phosphodiesterase 4 [7]): 0.0005 µM; IC50 (Cavia porcellus [5]): 0.022 µM; Duration (Cavia porcellus [8]): 59 min; Reduction (Cavia porcellus [8]): 80%; IC50 (Phosphodiesterase 4 [9]): 0.0014 µM
3.1 |  | COc1ccc(C(=O)Nc2ncccc2C)cc1OC1CCCC1 | 
0.55 |  | COc1ccc(C(=O)Nc2c(F)c(F)nc(F)c2F)cc1OC1CCCC1 | 
0.05 |  | COc1ccc(C(=O)Nc2c(Cl)cncc2Cl)cc1OC1CCCCC1 | 
70 |  | COc1ccc(C(=O)Nc2ccccc2Cl)cc1OC(C)=O | 
0.25 | > 200 | COc1ccc(C(=O)Nc2ccccc2[N+](=O)[O-])cc1OC1CCCC1 | 
0.4 | > 1000 | COc1ccc(C(=O)Nc2c(Br)cccc2Br)cc1OC1CCCC1 | 
37 |  | COc1ccc(C(=O)Nc2c(F)cccc2F)cc1 | 
